EWS-Fli inh: blocks EWS/Fli oncoprotein-driven transcription; A673 NR0B1-luciferase reporter, viability-normalised; inhibition, % at 12.6 µM; hit rate 0.67% among 350,000; AID 651661;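 active = mean inhibition of at least 50% after viability correction, with every replicate also passing that limit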;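 note: firefly luciferase signal divided by Alamar Blue viability fluorescence both relative to DMSO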
LGR2 antag: blocks bursicon-induced cAMP signaling via Drosophila LGR2; HEK293 LGR2, CRE-luciferase, bursicon-stimulated, 4 h; inhibition, % at 9.99 µM; hit rate 0.35% among 380,000; AID 720647;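 active = drop in luminescence signal, shown as inhibition above about 50% in the replicate tests, limit read from the data, passing the limit was not always enough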;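 note: agonist challenge used bursicon conditioned medium at about half maximal strength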
E-selectin induc: E-selectin induction on HUVECs; HUVEC E-selectin immunofluorescence imaging; normalized: neutral wells 0, TNF-alpha wells 100; hit rate 0.37% among 260,000; activation, % at 7.58 µM; AID 686992; P16581;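 active = mean E-selectin-positive cell signal at least 10% of the positive control, reached in at least 60% of replicates, without over 20% cell loss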
Target sequence (P16581 whole entry, looked up): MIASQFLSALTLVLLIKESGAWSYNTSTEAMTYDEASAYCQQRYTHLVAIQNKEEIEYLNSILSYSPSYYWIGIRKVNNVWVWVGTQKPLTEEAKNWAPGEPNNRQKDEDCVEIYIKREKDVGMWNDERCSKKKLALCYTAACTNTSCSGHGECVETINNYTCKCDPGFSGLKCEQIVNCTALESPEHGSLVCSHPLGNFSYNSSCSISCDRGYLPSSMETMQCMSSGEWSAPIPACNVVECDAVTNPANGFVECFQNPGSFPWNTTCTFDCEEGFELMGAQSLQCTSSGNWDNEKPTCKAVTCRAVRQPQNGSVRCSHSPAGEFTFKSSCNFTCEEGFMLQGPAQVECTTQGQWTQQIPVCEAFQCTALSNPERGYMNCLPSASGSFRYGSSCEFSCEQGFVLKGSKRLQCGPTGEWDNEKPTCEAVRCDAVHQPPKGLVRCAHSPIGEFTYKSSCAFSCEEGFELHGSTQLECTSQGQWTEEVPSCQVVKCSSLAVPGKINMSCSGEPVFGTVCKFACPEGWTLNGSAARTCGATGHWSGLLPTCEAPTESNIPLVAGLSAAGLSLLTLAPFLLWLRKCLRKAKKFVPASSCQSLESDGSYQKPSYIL
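Test system: HUVEC | Signal: Immunofluorescence imaging | Read-out: Percent E-selectin-positive cells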
rRNA inh HTS: inhibitors of bacterial rRNA selective over humanized ribosomes; hit rate 1.6% among 350,000; GFP signal change (wild-type ribosome), % (concentration not given with the values); E. coli WT GFP vs humanized-ribosome RFP mutants, fluorescence, 24 h; active compounds read low; DMSO median 0, no signal -100;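 active = significant combined selectivity score with lowered wild-type GFP, culture density cut under 30%, mutant RFP and density less affected; inactive = any of these conditions unmet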
A number is an active result; - = inactive; ? = inconclusive; . = no result shown. Sampled rows, rich in hits. Any-hit rate of the full collection: about 2.4%.

SMILES	EWS-Fli inh	LGR2 antag	E-selectin induc	rRNA inh HTS
CC[C@@H]1CC=CC[C@@H](C)Oc2ccccc2C(=O)N(C)[C@H](Cc2ccccc2)C(=O)N1 (mixture of isomers)	.	.	.	-
OC[C@@H]1[C@@H](c2ccc(C#Cc3ccccc3)cc2)[C@@H]2CN(Cc3ccccn3)CCCCN12	.	.	.	-
COc1ccc(CC(=O)N/N=C/c2cccs2)cc1OC	-	-	-	-
C[C@H](CO)N1C[C@H](C)[C@H](CN(C)C(=O)Nc2ccc(C(F)(F)F)cc2)Oc2ccc(NC(=O)Cn3cnnn3)cc2CC1=O	-	-	41.5	-
C[C@@H]1CN([C@H](C)CO)C(=O)c2cc(C3=CCCCC3)cnc2O[C@@H]1CN(C)Cc1ccncc1	-	-	-	-
C[C@H](O)C#Cc1ccc2c(c1)O[C@@H](CN(C)Cc1ccc(-c3ccccc3)cc1)[C@@H](C)CN([C@H](C)CO)S2(=O)=O	-	-	-	-
CCCCN1C=CC(=C2C(=O)c3ccccc3C2=O)C=C1	79.9	.	.	-
C[C@H]1CN([C@@H](C)CO)C(=O)c2cccc(NC(=O)Nc3cccc4ccccc34)c2O[C@H]1CN(C)Cc1ccc(-c2ccccc2)cc1	-	-	89.7	-
C[C@H]1CN([C@@H](C)CO)C(=O)c2cc(-c3ccc(F)cc3)cnc2O[C@@H]1CN(C)C(=O)CN(C)C	-	-	-	-
CCN(CC)CCOC(=O)c1ccc(NC(=O)CCCN2C(=O)/C(=C\c3cccs3)SC2=S)cc1	-	-	-	-27
CC(=O)C1=C(C)N(Cc2ccccc2)C(=O)N[C@@H]1c1cccc(C(F)(F)F)c1	-	-	-	-21
C[C@@H]1CCCCO[C@H](CN(C)Cc2ccc(C(F)(F)F)cc2)[C@@H](C)CN([C@@H](C)CO)C(=O)c2cc(NC(=O)Nc3ccccc3)ccc2O1	68.8	-	-	-
COc1cc(C=C2CCCC(=Cc3ccc(OCC4CO4)c(OC)c3)C2=O)ccc1OCC1CO1 (stereo unspecified)	68	-	-	-
CCC(=O)N1[C@@H]2c3ccc(-c4cccnc4)c(=O)n3C[C@H]1[C@H](CO)[C@H]2C(=O)NC1CCC1	-	-	-	-
O=C(c1cc(-c2cccc(Cl)c2)nc2ccccc12)N1CCN(c2ccccn2)CC1	.	-	-	-
C/[N+]([O-])=C/c1c(OCc2ccccc2)ccc2ccccc12	-	-	-	-36
CCOC(=O)[C@@H]1[C@H]2COc3ccccc3[C@H]2N2C(=O)N(c3ccc(F)cc3)C(=O)[C@]12C	-	-	-	-
C[C@@H]1CN([C@@H](C)CO)C(=O)c2cc(NC(=O)C3CCCCC3)ccc2O[C@@H](C)CCCCO[C@@H]1CN(C)C(=O)Nc1ccc2c(c1)OCO2	-	-	-	-
COc1ccc(OCCNC(=O)C(Cc2c[nH]c3ccccc23)NC(C)=O)cc1 (stereo unspecified)	-	-	.	-
Cc1cc(C)c2nc(N3CCC(C(=O)N4CCCC4)CC3)sc2c1	-	-	.	-25
CC(C)C[C@@H]1COc2cc(NCCO)ccc2S(=O)(=O)N1	-	-	-	-
CO[C@@H]1CN(C)C(=O)c2cc(NC(=O)C3CC3)ccc2OC[C@H](C)N(C(=O)c2ccccc2F)C[C@@H]1C	-	-	-	-
Fc1ccc(-n2nnc(-c3cnc4ccccc4c3)n2)cc1	-	79	-	-
CO[C@H]1CN(C)C(=O)c2ccc(NC(=O)Nc3cc(F)ccc3F)cc2OC[C@@H](C)NC[C@@H]1C	-	-	-	-
CCN(C(=O)COC(=O)c1cc(-c2ccccc2)nn1-c1ccccc1)C1CCS(=O)(=O)C1 (stereo unspecified)	-	-	-	-30.5
SMILES	EWS-Fli inh	LGR2 antag	E-selectin induc	rRNA inh HTS
Cc1ccc(-c2nc(N3CCN(C)CC3)c3ccccc3n2)cc1	-	-	-	-26.6
O=c1c2ccccc2cnn1CCOc1ccccc1	.	86	.	.
COc1ccc(S(=O)(=O)Cc2ccc(C(=O)N3CCN(c4cc(Cl)ccc4C)CC3)o2)cc1	-	-	.	-17
CCCC#Cc1ccc2c(c1)[C@@H]1[C@@H](CCN1S(=O)(=O)c1ccccc1C)[C@@H](CO)N2	.	-	-	-
COc1ccc(NC(=O)CSCC(=O)NCc2cccc(C(F)(F)F)c2)cc1	-	-	-	-
O=C(C[C@H]1C=C[C@@H](NC(=O)Nc2ccccc2F)[C@H](CO)O1)NCc1ccc(Cl)cc1	-	-	-	-
COc1ccc(-c2cn(C[C@@H](Cc3ccccc3)NC(=O)Nc3ccccc3)nn2)cc1OC	-	.	.	.
CC(C)NC(=O)N(C)C[C@@H]1Oc2ccc(NC(=O)CCCN(C)C)cc2C(=O)N([C@@H](C)CO)C[C@H]1C	-	-	241.6	-
CC=Cc1ccc2n(c1=O)C[C@@H]1[C@@H](CO)[C@H](C(=O)N3CCN(C)CC3)N(Cc3ccccc3F)[C@H]21 (mixture of isomers)	-	-	-	-
CCN(CC)CCCN(C(=O)c1ccc(OC)cc1)c1nc(-c2ccc(OC)cc2)cs1	-	-	-	-35
CCOC(=O)c1c(NC(=O)CN2CCCCC2)sc2c1CCN(C(=O)OCC)C2	-	-	.	-38
Cc1ccc2c(c1)C(=O)N1[C@H]3c4cc(Cl)ccc4OC[C@@H]3[C@H](c3ccccc3)[C@]1(C)C(=O)N2	51.9	-	-	-
CC(=O)OC1CC(c2cc(C(C)(C)C)c(O)c(C(C)(C)C)c2)=NO1 (stereo unspecified)	-	-	-	-21
CCc1ccc2oc(-c3ccc(OC)cc3)cc(=Nc3cccc(C(=O)O)c3)c2c1	-	84.0	.	-
CC(C)(O)c1cn([C@H]2C[C@@H]3O[C@@H](CO)CC[C@@H]3O[C@@H]2CCc2ccc(-c3ccncc3)cc2)nn1	-	.	.	.
Cc1cc(C)c(C#N)c(SCS(=O)Cc2ccc(Cl)cc2)n1 (stereo unspecified)	-	-	.	-44
CC(C)(C)Nc1nc2nonc2nc1NC(C)(C)C	-	-	.	-49
CC(C)NC(=O)N[C@H]1C=C[C@@H](CC(=O)NC2Cc3ccccc3C2)O[C@H]1CO	.	-	-	-
O=C(CNCc1ccc(Cl)cc1)Nc1ccc(C(=O)N2CCCCC2)cc1	.	-	.	-
C[C@H](NC(=O)C[C@@H]1C[C@@H]2c3cc(NS(=O)(=O)c4ccc(F)cc4)ccc3O[C@@H]2[C@H](CO)O1)c1ccccc1	-	-	-	-
COc1ccc(OC)c(NC(=O)C2(C)CCN2Cc2cccc(OC)c2F)c1 (stereo unspecified)	-	-	-	-
CC(C)NC(=O)N(C)C[C@@H]1Oc2ccc(NC(=O)Cn3cnnn3)cc2C(=O)N([C@H](C)CO)C[C@H]1C	-	-	58.6	-
O=C(c1ccccc1)N1Cc2ccccc2[C@@H]2OC(c3ccc(OCCCO)cc3)=N[C@]2(Cc2ccccc2)C1=O	-	.	.	.
C[C@@H]1CN([C@@H](C)CO)C(=O)Cc2cc(NC(=O)Nc3ccc(F)cc3)ccc2O[C@H]1CN(C)Cc1ccc(C(=O)O)cc1	-	-	55	-
O=C(C[C@@H]1C[C@@H]2c3cc(NC(=O)Nc4ccccc4F)ccc3O[C@@H]2[C@H](CO)O1)NCc1ccc2c(c1)OCO2	-	-	-	.
SMILES	EWS-Fli inh	LGR2 antag	E-selectin induc	rRNA inh HTS
COc1ccc(Cl)cc1NC(=O)CN(C)CC(=O)Nc1ccc(Br)cc1	-	-	-	-
O=C(O)c1cccc(COc2cccc3ccccc23)c1	-	.	-	.
CO[C@@H]1CN(C)C(=O)c2ccc(NC(=O)c3cccc(Oc4ccccc4)c3)cc2OC[C@H](C)NC[C@H]1C	70	-	-	-
COc1cc(NC(=O)c2ccccc2Cl)c2ncccc2c1	58	-	.	-
COc1cc(OC)c2c(-c3cccc(-c4ccc(C(F)(F)F)cc4)c3)cc(=O)oc2c1	?	-	.	-
CO[C@H]1CN(C)C(=O)c2ccc(NC(=O)Nc3cccc(Cl)c3)cc2OC[C@H](C)NC[C@@H]1C	-	-	-	-
COc1ccc(C(=O)Nc2ccc3ccccc3c2)c(OC)c1	-	-	.	-28
